Test results published in ChEMBL document CHEMBL3797163, “Tryptic Stability of Synthetic Bactenecin Derivatives Is Determined by the Side Chain Length of Cationic Residues and the Peptide Conformation” (J Med Chem, 2016).
≈ marks a conversion by molar mass, not a printed value. Square brackets hold non-standard residues; d marks the D form. Peptide text beside a SMILES is read from it. hArg = N=C(N)NCCCC[C@H](N)C(=O)O; Orn = NCCC[C@H](N)C(=O)O; Dab = NCC[C@H](N)C(=O)O

Tests used:
[1] = Stability of compound assessed as bovine trypsin mediated degradation at 2 to 5 mM after 2 hrs by HPLC/MS analysis; assay type: ADME, Bos taurus; conditions: cattle, isolated protein, 5000 µM
Summary of the method: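 Bovine pancreatic trypsin (salt-free) was freshly dissolved at 1 mg per 50 mL in 0.1 M NH4HCO3, pH 8.2, and added to peptide, which was diluted from 2˗5 mM stocks to a final 60 µM. Reactions were shaken at 37 °C and sampled at 2 h and 24 h. Aliquots were quenched with acetic acid/TFA and analysed by RP-HPLC (C18, 220 nm) and direct-injection ESI-MS. No-enzyme samples served as controls.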

Acinetobacter baumannii = experiment: Antimicrobial activity against Acinetobacter baumannii ATCC 17978 incubated overnight by microdilution method; assay type: functional
Summary of the method: (§1)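 Broth microdilution in Mueller-Hinton broth. Peptides were serially diluted 2-fold in water at twice the final concentration, then mixed 1:1 with bacteria in 2× MHB to a final 2˗7 × 10^5 CFU/mL. Plates were incubated overnight at 37 °C. MIC was taken as the lowest concentration showing no growth.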

Bacillus subtilis = experiment: Antimicrobial activity against Bacillus subtilis C626 incubated overnight by microdilution method; assay type: functional; summary of the method: as §1
Escherichia coli = experiment: Antimicrobial activity against Escherichia coli O157:H7 incubated overnight by microdilution method; assay type: functional
Summary of the method: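 Broth microdilution in Mueller-Hinton broth. Peptides were serially diluted twofold in water at 2× final concentration and mixed 1:1 with bacteria in 2× MHB, giving a final inoculum of 2-7 × 10^5 CFU/mL. Plates were incubated overnight at 37 °C. MIC was read as the lowest concentration with no visible growth.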

Staphylococcus aureus = experiment: Antimicrobial activity against Staphylococcus aureus C622 incubated overnight by microdilution method; assay type: functional; summary of the method: as §1

SMILES	Stability [1]	MIC (Acinetobacter baumannii)	MIC (Bacillus subtilis)	MIC (Escherichia coli)	MIC (Staphylococcus aureus)
CC[C@@H](C)[C@@H](NC(=O)[C@@H](Cc1c[nH]c2ccccc12)NC(=O)[C@@H](CCCCN)NC(=O)[C@@H](Cc1c[nH]c2ccccc12)NC(=O)[C@@H](Cc1c[nH]c2ccccc12)NC(=O)[C@@H](CCCNC(=N)N)NC(=O)[C@H](N)CCCCN)C(=O)N[C@H](CCCNC(=N)N)C(=O)N[C@H](Cc1c[nH]c2ccccc12)C(N)=O	Stable	–	–	–	–
N=C(N)NCCC[C@H](NC(=O)[C@H](CCCNC(=N)N)NC(=O)[C@H](Cc1c[nH]c2ccccc12)NC(=O)[C@H](Cc1c[nH]c2ccccc12)NC(=O)[C@H](CCCCN)NC(=O)[C@H](Cc1c[nH]c2ccccc12)NC(=O)[C@H](Cc1c[nH]c2ccccc12)NC(=O)[C@H](CCCNC(=N)N)NC(=O)[C@@H](N)CCCCN)C(N)=O	Unstable	40 µM (≈ 59.5 µg/mL)	40 µM (≈ 59.5 µg/mL)	2.5 µM (≈ 3.72 µg/mL)	5 µM (≈ 7.43 µg/mL)
CC[C@H](C)[C@H](NC(=O)[C@H](Cc1c[nH]c2ccccc12)NC(=O)[C@H](CCCCN)NC(=O)[C@H](Cc1c[nH]c2ccccc12)NC(=O)[C@H](Cc1c[nH]c2ccccc12)NC(=O)[C@H](CCCNC(=N)N)NC(=O)[C@@H](N)CCCCN)C(=O)N[C@@H](CCCNC(=N)N)C(=O)N[C@@H](Cc1c[nH]c2ccccc12)C(N)=O	Unstable	5 µM (≈ 7.22 µg/mL)	20 µM (≈ 28.9 µg/mL)	1.25 µM (≈ 1.8 µg/mL)	5 µM (≈ 7.22 µg/mL)
N=C(N)NCCC[C@@H](N)C(=O)N[C@H](CCCNC(=N)N)C(=O)N[C@H](Cc1c[nH]c2ccccc12)C(=O)N[C@H](Cc1c[nH]c2ccccc12)C(=O)N[C@H](CCCCN)C(=O)N[C@H](Cc1c[nH]c2ccccc12)C(=O)N[C@H](Cc1c[nH]c2ccccc12)C(=O)N[C@H](CCCNC(=N)N)C(=O)N[C@H](CCCCN)C(N)=O	Stable	–	20 µM (≈ 29.7 µg/mL)	1.25 µM (≈ 1.86 µg/mL)	5 µM (≈ 7.43 µg/mL)
N=C(N)NCCC[C@@H](NC(=O)[C@@H](CCCNC(=N)N)NC(=O)[C@@H](Cc1c[nH]c2ccccc12)NC(=O)[C@@H](Cc1c[nH]c2ccccc12)NC(=O)[C@@H](CCCCN)NC(=O)[C@@H](Cc1c[nH]c2ccccc12)NC(=O)[C@@H](Cc1c[nH]c2ccccc12)NC(=O)[C@@H](CCCNC(=N)N)NC(=O)[C@H](N)CCCCN)C(N)=O	Stable	20 µM (≈ 29.7 µg/mL)	20 µM (≈ 29.7 µg/mL)	1.25 µM (≈ 1.86 µg/mL)	5 µM (≈ 7.43 µg/mL)
CC[C@@H](C)[C@@H](NC(=O)[C@@H](CCCNC(=N)N)NC(=O)[C@H](N)Cc1c[nH]c2ccccc12)C(=O)N[C@H](Cc1c[nH]c2ccccc12)C(=O)N[C@H](CCCCN)C(=O)N[C@H](Cc1c[nH]c2ccccc12)C(=O)N[C@H](Cc1c[nH]c2ccccc12)C(=O)N[C@H](CCCNC(=N)N)C(=O)N[C@H](CCCCN)C(N)=O	Stable	–	–	–	–
CN[C@@H](CC(C)C)C(=O)N[C@H]1C(=O)N[C@@H](CC(N)=O)C(=O)N[C@H]2C(=O)N[C@H]3C(=O)N[C@H](C(=O)N[C@@H](C(=O)O)c4cc(O)cc(O)c4-c4cc3ccc4O)[C@H](O)c3ccc(c(Cl)c3)Oc3cc2cc(c3O[C@H]2O[C@@H](CO)[C@H](O)[C@@H](O)[C@@H]2O[C@@H]2C[C@@](C)(N)[C@@H](O)[C@@H](C)O2)Oc2ccc(cc2Cl)[C@H]1O	–	> 32 µM	1 µM (≈ 1.45 µg/mL)	> 32 µM	1 µM (≈ 1.45 µg/mL)
N=C(N)NCCCC[C@H](NC(=O)[C@H](CCCCNC(=N)N)NC(=O)[C@H](Cc1c[nH]c2ccccc12)NC(=O)[C@@H](Cc1c[nH]c2ccccc12)NC(=O)[C@@H](CCCN)NC(=O)[C@@H](Cc1c[nH]c2ccccc12)NC(=O)[C@H](Cc1c[nH]c2ccccc12)NC(=O)[C@H](CCCCNC(=N)N)NC(=O)[C@H](N)CCCN)C(N)=O	Unstable	40 µM (≈ 60 µg/mL)	40 µM (≈ 60 µg/mL)	2.5 µM (≈ 3.75 µg/mL)	5 µM (≈ 7.5 µg/mL)
N=C(N)NCCCC[C@H](NC(=O)[C@H](CCCCNC(=N)N)NC(=O)[C@H](Cc1c[nH]c2ccccc12)NC(=O)[C@@H](Cc1c[nH]c2ccccc12)NC(=O)[C@@H](CCN)NC(=O)[C@@H](Cc1c[nH]c2ccccc12)NC(=O)[C@H](Cc1c[nH]c2ccccc12)NC(=O)[C@@H](CCCCNC(=N)N)NC(=O)[C@@H](N)CCN)C(N)=O	Unstable	40 µM (≈ 58.9 µg/mL)	40 µM (≈ 58.9 µg/mL)	2.5 µM (≈ 3.68 µg/mL)	5 µM (≈ 7.36 µg/mL)
N=C(N)NCCCC[C@H](NC(=O)[C@@H](CCCCNC(=N)N)NC(=O)[C@H](Cc1c[nH]c2ccccc12)NC(=O)[C@H](Cc1c[nH]c2ccccc12)NC(=O)[C@H](CCCCNC(=N)N)NC(=O)[C@H](Cc1c[nH]c2ccccc12)NC(=O)[C@@H](Cc1c[nH]c2ccccc12)NC(=O)[C@@H](CCCCNC(=N)N)NC(=O)[C@@H](N)CCCCNC(=N)N)C(N)=O	Unstable	20 µM (≈ 32.3 µg/mL)	10 µM (≈ 16.1 µg/mL)	2.5 µM (≈ 4.03 µg/mL)	2.5 µM (≈ 4.03 µg/mL)
CC[C@H](C)[C@H](NC(=O)[C@H](Cc1c[nH]c2ccccc12)NC(=O)[C@H](CCCNC(=N)N)NC(=O)[C@H](Cc1c[nH]c2ccccc12)NC(=O)[C@H](Cc1c[nH]c2ccccc12)NC(=O)[C@H](CCCCN)NC(=O)[C@@H](N)CCCNC(=N)N)C(=O)N[C@@H](CCCCN)C(=O)N[C@@H](Cc1c[nH]c2ccccc12)C(N)=O (H-RKWWRWIKW-NH2)	Unstable	5 µM (≈ 7.22 µg/mL)	20 µM (≈ 28.9 µg/mL)	1.25 µM (≈ 1.8 µg/mL)	2.5 µM (≈ 3.61 µg/mL)
N=C(N)NCCC[C@H](NC(=O)[C@H](Cc1c[nH]c2ccccc12)NC(=O)[C@H](Cc1c[nH]c2ccccc12)NC(=O)[C@H](CCCCN)NC(=O)[C@@H](N)CCCNC(=N)N)C(=O)N[C@@H](Cc1c[nH]c2ccccc12)C(=O)N[C@@H](Cc1c[nH]c2ccccc12)C(=O)N[C@@H](CCCCN)C(=O)N[C@@H](CCCCN)C(N)=O (H-RKWWRWWKK-NH2)	Unstable	> 40 µM	> 40 µM	2.5 µM (≈ 3.65 µg/mL)	10 µM (≈ 14.6 µg/mL)
CC[C@H](C)[C@H](NC(=O)[C@H](Cc1c[nH]c2ccccc12)NC(=O)[C@H](CCN)NC(=O)[C@H](Cc1c[nH]c2ccccc12)NC(=O)[C@H](Cc1c[nH]c2ccccc12)NC(=O)[C@H](CCN)NC(=O)[C@@H](N)CCN)C(=O)N[C@@H](CCN)C(=O)N[C@@H](Cc1c[nH]c2ccccc12)C(N)=O (H-[Dab][Dab]WW[Dab]WI[Dab]W-NH2)	Unstable	5 µM (≈ 6.38 µg/mL)	10 µM (≈ 12.8 µg/mL)	2.5 µM (≈ 3.19 µg/mL)	2.5 µM (≈ 3.19 µg/mL)
NCC[C@H](NC(=O)[C@H](CCN)NC(=O)[C@H](Cc1c[nH]c2ccccc12)NC(=O)[C@H](Cc1c[nH]c2ccccc12)NC(=O)[C@H](CCN)NC(=O)[C@H](Cc1c[nH]c2ccccc12)NC(=O)[C@H](Cc1c[nH]c2ccccc12)NC(=O)[C@H](CCN)NC(=O)[C@@H](N)CCN)C(N)=O (H-[Dab][Dab]WW[Dab]WW[Dab][Dab]-NH2)	Stable	80 µM (≈ 101 µg/mL)	20 µM (≈ 25.2 µg/mL)	2.5 µM (≈ 3.16 µg/mL)	5 µM (≈ 6.31 µg/mL)
CC[C@H](C)[C@H](NC(=O)[C@H](Cc1c[nH]c2ccccc12)NC(=O)[C@H](CCN)NC(=O)[C@H](Cc1c[nH]c2ccccc12)NC(=O)[C@H](Cc1c[nH]c2ccccc12)NC(=O)[C@H](CCCCNC(=N)N)NC(=O)[C@@H](N)CCN)C(=O)N[C@@H](CCCCNC(=N)N)C(=O)N[C@@H](Cc1c[nH]c2ccccc12)C(N)=O (H-[Dab][hArg]WW[Dab]WI[hArg]W-NH2)	Unstable	5 µM (≈ 7.08 µg/mL)	20 µM (≈ 28.3 µg/mL)	1.25 µM (≈ 1.77 µg/mL)	5 µM (≈ 7.08 µg/mL)
CC[C@H](C)[C@H](NC(=O)[C@H](Cc1c[nH]c2ccccc12)NC(=O)[C@H](CCCN)NC(=O)[C@H](Cc1c[nH]c2ccccc12)NC(=O)[C@H](Cc1c[nH]c2ccccc12)NC(=O)[C@H](CCCN)NC(=O)[C@@H](N)CCCN)C(=O)N[C@@H](CCCN)C(=O)N[C@@H](Cc1c[nH]c2ccccc12)C(N)=O (H-[Orn][Orn]WW[Orn]WI[Orn]W-NH2)	Unstable	10 µM (≈ 13.3 µg/mL)	10 µM (≈ 13.3 µg/mL)	1.25 µM (≈ 1.66 µg/mL)	5 µM (≈ 6.66 µg/mL)
NCCC[C@H](NC(=O)[C@H](CCCN)NC(=O)[C@H](Cc1c[nH]c2ccccc12)NC(=O)[C@H](Cc1c[nH]c2ccccc12)NC(=O)[C@H](CCCN)NC(=O)[C@H](Cc1c[nH]c2ccccc12)NC(=O)[C@H](Cc1c[nH]c2ccccc12)NC(=O)[C@H](CCCN)NC(=O)[C@@H](N)CCCN)C(N)=O (H-[Orn][Orn]WW[Orn]WW[Orn][Orn]-NH2)	Unstable	> 80 µM	40 µM (≈ 53.3 µg/mL)	2.5 µM (≈ 3.33 µg/mL)	20 µM (≈ 26.7 µg/mL)
